Screens (PubChem BioAssay)
Most compounds without a hit are left out; they make up all but 1.9% or so of the library.
CHRM5 PAM = CHRM5 positive allosteric modulation. hit rate 0.3% among 360,000. AID 624038. activation, % at 3 µM. CHO-K1 hM5, Fluo-8 calcium, ACh EC20 PAM; 0% = ACh EC20, 100% = ACh EC100;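 active = activation above the run cutoff, the mean activation of all test compounds plus 3 SD, cut at about 18% in these data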
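Assay system: CHO-K1 hM5 cells. Also added: acetylcholine at EC20 concentration, added after compound. Dosing: 3 µM, single dose. Times: compound preincubation 140 s before EC20 acetylcholine addition. Signal: Fluo-8 calcium fluorescence. Measure: % activation relative to EC20 and EC100 ACh responses. Repeats: singlicate, one well per test compound.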
CHRM4 agonist = agonists of human muscarinic M4 receptor (CHRM4) | CHO-K1 hM4/Gqi5, Fluo-8 calcium fluorescence; vehicle 0%, full acetylcholine response 100% | activation, % at 3 µM | hit rate 0.14% among 360,000 | AID 624127;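 active = activation above the run mean over all test wells plus 3 SD, cut at about 32% in these data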;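 also: peak over basal fluorescence ratio per well then scaled between controls; 0% = DMSO wells and 100% = acetylcholine at EC100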
Target sequence (P08173 whole entry, looked up): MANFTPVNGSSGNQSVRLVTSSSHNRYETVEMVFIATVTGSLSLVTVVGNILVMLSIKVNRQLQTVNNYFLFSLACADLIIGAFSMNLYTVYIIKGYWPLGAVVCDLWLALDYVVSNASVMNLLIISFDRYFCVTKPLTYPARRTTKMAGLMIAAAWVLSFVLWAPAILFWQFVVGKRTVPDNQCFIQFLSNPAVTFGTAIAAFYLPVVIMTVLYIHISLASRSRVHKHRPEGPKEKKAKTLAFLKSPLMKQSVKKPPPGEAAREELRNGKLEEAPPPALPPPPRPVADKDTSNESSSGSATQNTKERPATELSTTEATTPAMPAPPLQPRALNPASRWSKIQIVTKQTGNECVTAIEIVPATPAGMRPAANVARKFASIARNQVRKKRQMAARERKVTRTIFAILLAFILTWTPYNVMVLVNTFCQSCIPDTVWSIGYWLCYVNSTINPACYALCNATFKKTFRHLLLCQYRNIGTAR
M4 antag = CHRM4 antagonism in calcium assay. P08173. CHO-hM4 cells, ACh EC80, Fluo-8 calcium fluorescence. inhibition, % at 3 µM. hit rate 0.73% among 360,000;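 active = inhibition above its plate's cutoff, the mean inhibition of sample wells plus 3 SD, cut at about 27% in these data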;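 also: 0% = acetylcholine EC80 with DMSO and 100% = DMSO without agonist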
M4 PAM = CHRM4 positive allosteric modulation | activation, % at 3 µM | AID 624126 | CHO-K1 hM4/Gqi5, Fluo-8 calcium fluorescence, ACh EC20; 0% = ACh EC20, 100% = maximal ACh | P08173 | hit rate 0.4% among 360,000;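 active = activation above its plate's cutoff, the mean activation of sample wells plus 3 SD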
CHRM5 antagonist = antagonists of human muscarinic M5 receptor (CHRM5); P08912; CHO-hM5 cells, Fluo-8 calcium fluorescence, ACh EC80; inhibition, % at 3 µM; hit rate 0.59% among 360,000; AID 624040;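 active = inhibition above a per-plate cutoff, the mean of that plate's test compounds plus 3 SD, cut at about 27% in these data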;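 also: 0% = acetylcholine EC80 with DMSO and 100% = DMSO without agonist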
M5 ag = CHRM5 agonism in calcium assay; CHO-K1 hM5 cells, Fluo-8 calcium fluorescence; 0% DMSO wells, 100% maximal acetylcholine response; activation, % at 3 µM; hit rate 0.19% among 360,000; AID 624037;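 active = activation above the run's mean over test compounds plus 3 SD, cut at about 23% in these data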;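 also: signal is peak over basal fluorescence ratio across the kinetic read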
* marks the source's active call; other numbers are inactive results; + = active, no number.

SMILES | CHRM5 PAM | CHRM4 agonist | M4 antag | M4 PAM | CHRM5 antagonist | M5 ag
CC(C1SC(=S)NC1=O)C1SC(=S)NC1=O (stereo unspecified) | -3 | 0 | 0 | 0 | 5 | 2
CN(C)CCC[C@@]1(c2ccc(F)cc2)OCc2cc(C#N)ccc21 | -6 | 4 | 30* | -17 | -11 | -1
O=C(NCc1ccccc1)C(c1ccc(-c2ccccc2)cc1)N1CCN(c2ccccc2F)CC1 (stereo unspecified) | -4 | 0 | -3 | 15 | 3 | 0
CC1OC(CC(=O)O)CC2=C1C(=O)c1c(O)cccc1C2=O (stereo unspecified) | 0 | 6 | 36* | 8 | 49* | 23
COc1ccc(C2/C(=C(/O)c3ccc(S(=O)(=O)N4CCOCC4)cc3)C(=O)C(=O)N2CCN2CCOCC2)cc1 (stereo unspecified) | 1 | 2 | -4 | 6 | -2 | -1
O=C(Nc1nc2nccc(-c3ccccc3)n2n1)c1ccccc1 | -3 | -1 | 100* | -16 | 11 | -3
c1ccc(-n2ncc3c(NCC4CCCO4)ncnc32)cc1 (stereo unspecified) | -17 | 4 | -1 | -4 | 15 | -5
CC(C)(C)[C@H]1COC(=O)[C@H](NC(=O)OCC2c3ccccc3-c3ccccc32)C/C=C\C[C@@H](CC(=O)N(CCO)Cc2ccccc2)C(=O)N1 | -15 | 18 | 11 | -4 | -1 | 3
CCOc1ccc(N2C(=O)CC(C(C)c3ccccc3)C2=O)cc1 (stereo unspecified) | 3 | 4 | 4 | 1 | -11 | 1
CC1(C(=O)NS(=O)(=O)C2CC2)CCCN(C(=O)COCc2ccccc2)C1 (stereo unspecified) | 5 | 1 | -10 | 6 | -10 | 0
CC1CCN(CCCCOc2ccc(C(=O)c3ccccc3)cc2)CC1 | -12 | 3 | 42* | -17 | 3 | -11
COc1ccc(N=Cc2oc3ccc4ccccc4c3c2O)cc1 | -20 | 5 | 0 | -6 | 19 | 47*
Cc1ccc2c(c1)N(S(=O)(=O)c1ccc(F)cc1)C(C(C)(C)C)CO2 (stereo unspecified) | -10 | -2 | 21 | -14 | -5 | -5
Cc1ncc(C[n+]2csc(C)c2C)c(N)n1 | 22* | 0 | 10 | 17 | -8 | -6
Cc1ccc(-c2nc(C=Nc3ccccc3)c(O)o2)cc1 | -2 | 2 | -5 | 1 | -14 | -7
CCCC(=O)N1CCN(c2ccc(NC(=O)c3cc4ccccc4o3)cc2Cl)CC1 | -20 | 19 | 38* | -21 | 21 | 3
OCCC1CN(Cc2nc(-c3ccccc3)cs2)CCN1C1CCCC1 (stereo unspecified) | -9 | 1 | 53* | -57 | 11 | -14
COC(=O)c1ccc2nc(-c3ccc(F)cc3)c(Cc3cccc(Cl)c3)n2c1 | -24 | 2 | 35* | -13 | 77* | -5
CCc1nonc1NC(=O)c1oc2cc(C)c(Cl)cc2c1C | 25* | 0 | -7 | 8 | -17 | -3
CNC(=O)N1c2ccccc2CCc2ccccc21 | 3 | 0 | -2 | -3 | 0 | -1
O=C(O)C1CCCN1S(=O)(=O)c1cccc(S(=O)(=O)N2CCCC2C(=O)O)c1 (stereo unspecified) | 6 | 1 | 32* | 15 | 5 | 2
Cc1nn(CC(=O)NCc2ccccc2)c(C)c1[N+](=O)[O-] | 4 | 0 | -6 | 2 | -3 | 0
CN1C=CC=C/C1=C1\SC(=S)N(c2ccccc2)C1=O | -2 | 1 | -5 | 17* | -1 | -5
O=C(Nc1ccccc1C(F)(F)F)N1CCN(C(c2ccccc2)c2ccccc2)CC1 | -18 | 0 | 35* | -27 | 30* | -8
OCCC1CN(Cc2cnc(-c3ccc(Cl)cc3)nc2)CCN1C1CCCCC1 (stereo unspecified) | -14 | 5 | 2 | -25 | 30* | -9
SMILES | CHRM5 PAM | CHRM4 agonist | M4 antag | M4 PAM | CHRM5 antagonist | M5 ag
CCOc1cc(-c2noc(N)c2C#N)cc(OCC)c1OCC | -3 | 0 | -4 | 4 | -1 | -4
Cn1c(CCN2CCN(c3ccccn3)CC2)nc2cc(NS(=O)(=O)c3ccc(Cl)cc3)ccc21 | -16 | 20 | 21 | -14 | 27* | -7
N/C(=N\OC(=O)Nc1cccc(C(F)(F)F)c1)c1ccno1 | -17 | 7 | 10 | -7 | 27* | 0
COc1ccccc1CCC(=O)Nc1ccc2c(c1)c(=O)n(C)n2-c1cccs1 | -1 | 2 | 6 | -2 | 3 | 0
Cc1ccc(NC(=O)C(NS(=O)(=O)c2cccc3nsnc23)C(C)C)nc1 (stereo unspecified) | -1 | 1 | -16 | 8 | -8 | -2
CN(C(=O)CN1C(=O)C2C3CC(C(Br)C3Br)C2C1=O)C1CCCCC1 (stereo unspecified) | -3 | 8 | 0 | 1 | 6 | 2
Cc1ccc(OCC(=O)NNC(=O)c2ccccc2OCc2c(C)noc2C)cc1 | 6 | 2 | 5 | 17 | -1 | -5
COc1cccc(-c2cnc(C(O)c3ccc(Cl)cc3)[nH]2)c1 (stereo unspecified) | -2 | 5 | -8 | -2 | -3 | 4
CCOc1ccc(CCNC(=O)Cn2ccc3ccccc3c2=O)cc1OCC | 20* | 1 | -1 | 7 | 0 | 0
CN(C)CCC(=O)N1c2ccccc2Sc2ccc(C(F)(F)F)cc21 | -32 | 1 | 99* | -17 | 100* | -23
O=c1c2c3c(sc2nc(N2CCNCC2)n1CCc1ccccc1)CCCCC3 | 4 | 5 | 6 | 8 | 9 | 4
Cn1c(=O)c2[nH]c(C3CC=CCC3)nc2n(C)c1=O (stereo unspecified) | 5 | 1 | -5 | -1 | 7 | 3
COc1ccc(N2C(=S)NC3CS(=O)(=O)CC32)cc1 (stereo unspecified) | -8 | 0 | 28* | -26 | 17 | -3
CC1=C(C(=O)N2CCOCC2)CC(CC(=O)NCc2cccc3ccccc23)C(=O)N1Cc1ccccc1 (stereo unspecified) | 2 | 2 | -12 | -4 | -4 | 0
CN1CC(=O)N(CC(=O)Nc2ccc(F)cc2)c2ccccc2C1=O | 40* | 1 | -11 | 12 | -2 | -8
CC1(C(=O)Nc2ccc3c(c2)OCCO3)CCC(=O)N1C1CC1 (stereo unspecified) | 1 | 1 | -4 | -3 | -7 | 4
CCOC(=O)[C@]12CCCC=C1N(Cc1ccc3c(c1)OCO3)C(=O)[C@H](CC(=O)N1CCC(c3ccccc3)CC1)C2 | -3 | 0 | -7 | -2 | 5 | -5
COCCNC(=O)NC(=O)COC(=O)c1cccn1C | -4 | 2 | -6 | -2 | 3 | -1
CN1CCN(c2ccc(CNS(=O)(=O)c3ccc(F)cc3Cl)cc2)CC1 | 4 | 2 | 5 | 20* | 1 | -6
COC(=O)c1ccccc1-c1c2ccc(=N)cc-2oc2cc(N)ccc12 | -46 | + | 101* | -20 | 101* | +
O=C(NCc1ccco1)c1ccccc1-c1ccccc1 | 9 | -1 | -2 | 3 | -9 | -4
